The test system of test [1] is Vero. As to the kind of experiment: Cytotoxicity against Vero cell line. The test is classed as functional, cell-based. To be noted: Chlorocebus sabaeus.
In test [2] the test system is Mycobacterium tuberculosis. Description: Antimycobacterial activity against Mycobacterium tuberculosis H37Rv. In kind it is functional. In outline:
(§1)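 MIC determined by agar dilution, following the NCCLS-recommended approach, in duplicate. Strains were M. tuberculosis H37Rv and a multidrug-resistant M. tuberculosis. Concentrations were tested up to 25 µg/mL.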

Test [3] concerns Vero. Description: Selectivity index, IC50 for Vero cell line/ MIC for Mycobacterium tuberculosis H37Rv. In kind it is functional. Put shortly: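 Vero cells were exposed to compound at 62.5 µg/mL for 72 h. Viability was read by MTT conversion to formazan. Selectivity index is the Vero IC50 divided by the agar-dilution MIC against the listed strain.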
Test [4] deals with Mycobacterium tuberculosis. As to the kind of experiment: Activity against Mycobacterium tuberculosis H37Rv infected in CD1 mouse assessed as decrease in bacterial load relative to control in lung at 25 mg/kg, ip. The test is classed as functional. To be noted: route intraperitoneal. Put shortly: (§2)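 Female CD-1 mice, 6 weeks old, infected intravenously via the caudal vein with about 10⁷ viable M. tuberculosis ATCC 35801. Intraperitoneal treatment for 10 days after inoculation.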

The test system of test [5] is Mycobacterium tuberculosis. Description: Activity against Mycobacterium tuberculosis H37Rv infected in CD1 mouse assessed as decrease in bacterial load relative to control in spleen at 25 mg/kg, ip. To be noted: route intraperitoneal. The test is classed as functional. In outline:
as §2

For test [6], the system named is Mycobacterium tuberculosis. Description: Activity against Mycobacterium tuberculosis H37Rv infected in CD1 mouse assessed as decrease in bacterial load relative to control in lung at 50 mg/kg, ip. The test is classed as functional. To be noted: route intraperitoneal. Put shortly: as §2
The subject of test [7] is Mycobacterium tuberculosis. Description: Activity against Mycobacterium tuberculosis H37Rv infected in CD1 mouse assessed as decrease in bacterial load relative to control in spleen at 50 mg/kg, ip. The test is classed as functional. To be noted: route intraperitoneal. In outline:
as §2

The subject of test [8] is Mycobacterium tuberculosis. Description: Antimycobacterial activity against Mycobacterium tuberculosis H37Rv at 25 ug/ml. The test is classed as functional, organism-based. Put shortly: as §1

Structures are written as SMILES. Converted amounts (≈) assume the structure as drawn. The source made the active and inactive calls. The calls are words filed in the database; no cut-off is given here.

The term IC50 denotes the concentration needed to halve the response being measured. As usually defined, the MIC is the least concentration at which growth counts as inhibited. Low readings indicate a more susceptible organism, high ones a less susceptible organism.

In the test with Vero [1], `C/C(=N\N=C(/S)Nc1ncc(C2CCC2)o1)c1ccc([N+](=O)[O-])cc1` showed an IC50 of 62.5 µg/mL (≈ 174 µM). In addition, in test [2], the MIC is 0.2 µg/mL (≈ 0.556 µM).
In turn, `COc1ccc(/C=N/N=C(\S)Nc2ncc(C3CCC3)o2)cc1` registered an MIC in test [2] of 6.25 µg/mL (≈ 18.9 µM).
On the same count and under the same terms, as for `C/C(=N\N=C(/S)Nc1ncc(C2CCC2)o1)c1ccc(O)cc1`, the figure is 3.12 µg/mL (≈ 9.44 µM); as for `Oc1ccccc1/C=N/N=C(\S)Nc1ncc(C2CCC2)o1`, 6.25 µg/mL (≈ 19.8 µM).
As to `O=[N+]([O-])c1cccc(/C=N/N=C(\S)Nc2ncc(C3CCC3)o2)c1`, the IC50 in the test with Vero [1] was under 62.5 µg/mL. In test [2], this molecule displayed an MIC of 0.78 µg/mL (≈ 2.26 µM).
The matching figures for `CO[C@H]1/C=C/O[C@@]2(C)Oc3c(C)c(O)c4c(O)c(c(/C=N/N5CCN(C)CC5)c(O)c4c3C2=O)NC(=O)/C(C)=C\C=C\[C@H](C)[C@H](O)[C@@H](C)[C@@H](O)[C@@H](C)[C@H](OC(C)=O)[C@@H]1C` [RIFAMPIN]: over 62.5 µg/mL and 0.1 µg/mL (≈ 0.122 µM).
Consider `C/C(=N\N=C(/S)Nc1ncc(C2CCC2)o1)c1ccc(C)cc1`, for which, in test [2], the MIC is 0.78 µg/mL (≈ 2.37 µM).
As for `S=C(NN=C(c1ccccc1)c1ccccc1)Nc1ncc(C2CCC2)o1`, in the test with Vero [1], the 50% inhibitory concentration (IC50) was over 62.5 µg/mL. This molecule came in with an MIC in test [2] of 0.1 µg/mL (≈ 0.266 µM). For the same molecule, the Selectivity index in the test on Vero [3] is recorded as over 1250.
In the test with Vero [1], `NNC(=O)c1ccncc1` [ISONIAZID] displayed an IC50 of over 62.5 µg/mL. For the same molecule, the MIC in test [2] came out at 0.05 µg/mL (≈ 0.365 µM). Moreover, the Log10 cfu in test [4] was 5.12; in test [5], 4.11.
In the test on Vero [1], `S=C(N/N=C(\c1ccccc1)c1ccc(Br)cc1)Nc1ncc(C2CCC2)o1` had an IC50 of over 62.5 µg/mL. Moreover, the MIC in test [2] is 0.05 µg/mL (≈ 0.11 µM). Besides, the Log10 cfu in test [6] amounted to 5.78; in test [7] it was 5.12.
In test [2], `COc1cc(/C=N/N=C(\S)Nc2ncc(C3CCC3)o2)ccc1O` displayed a minimum inhibitory concentration (MIC) of 12.5 µg/mL (≈ 36.1 µM).
In the test with Vero [1], `C/C(=N\N=C(/S)Nc1ncc(C2CCC2)o1)c1ccc(N)cc1` yielded an IC50 of 62.5 µg/mL (≈ 190 µM). In test [2], it took 0.78 µg/mL (≈ 2.37 µM) to inhibit growth (MIC).
In the test on Vero [1], `COc1c(N2CCNC(C)C2)c(F)cc2c(=O)c(C(=O)O)cn(C3CC3)c12` (stereo not drawn) [GATIFLOXACIN] came in with an IC50 of over 62.5 µg/mL. In test [2], this molecule yielded an MIC of 0.2 µg/mL (≈ 0.533 µM). Besides, the Log10 cfu amounted to 6.02 in test [6] and 6.24 in test [7].
Take `O=[N+]([O-])c1ccc(/C=N/N=C(\S)Nc2ncc(C3CCC3)o2)cc1`: in the test on Vero [1], the IC50 was under 62.5 µg/mL. For the same molecule, the MIC in test [2] turned out to be 0.39 µg/mL (≈ 1.13 µM).
The matching figures for `Cc1ccc(/C=N/N=C(\S)Nc2ncc(C3CCC3)o2)cc1`: under 62.5 µg/mL and 3.12 µg/mL (≈ 9.92 µM).
In the case of `C/C(=N\N=C(/S)Nc1ncc(C2CCC2)o1)c1ccccc1O`, the MIC in test [2] came to 3.12 µg/mL (≈ 9.44 µM).
Same read-out and setting: as for `S=C(NN=C(Cc1ccccc1)Cc1ccccc1)Nc1ncc(C2CCC2)o1`, the figure is 6.25 µg/mL (≈ 15.4 µM).
Same read-out and setting: as for `C/C(=N\N=C(/S)Nc1ncc(C2CCC2)o1)c1ccccc1`, the figure is 3.12 µg/mL (≈ 9.92 µM).
Still for that read-out and setting: as for `Oc1[nH]c2ccccc2c1/N=N/C(S)=N/c1ncc(C2CCC2)o1`, the figure is 25 µg/mL (≈ 73.2 µM).
In the case of `CN(C)c1ccc(/C=N/N=C(\S)Nc2ncc(C3CCC3)o2)cc1`, the MIC in test [2] came to 3.12 µg/mL (≈ 9.08 µM).
The same measure, in the same setting: as for `Oc1[nH]c2ccc(F)cc2c1/N=N/C(S)=N/c1ncc(C2CCC2)o1`, the figure is 12.5 µg/mL (≈ 34.8 µM); as for `S=C(N/N=C/c1ccc(Cl)cc1)Nc1ncc(C2CCC2)o1`, 1.56 µg/mL (≈ 4.66 µM).
`CC[C@@H](CO)NCCN[C@@H](CC)CO` [ETHAMBUTOL] displayed an IC50 in the test with Vero [1] of over 62.5 µg/mL. In test [2], this molecule yielded an MIC of 1.56 µg/mL (≈ 7.64 µM).
For the molecule `O=[N+]([O-])c1ccccc1/C=N/N=C(\S)Nc1ncc(C2CCC2)o1`, the MIC in test [2] was determined as 0.78 µg/mL (≈ 2.26 µM).
Turning to `N/N=C(\S)Nc1ncc(C2CCC2)o1`, in test [8], the result was inactive.

The values above are taken from ChEMBL document CHEMBL1148530, “Discovery of new antitubercular oxazolyl thiosemicarbazones” (J Med Chem, 2006).
